Test results from ChEMBL document CHEMBL3627612, “Hirsutinolide Series Inhibit Stat3 Activity, Alter GCN1, MAP1B, Hsp105, G6PD, Vimentin, TrxR1, and Importin α-2 Expression, and Induce Antitumor Effects against Human Glioma” (J Med Chem, 2015).
The source made the active and inactive calls. The rule behind the calls is not given here.

Tests used:
U-251 [1] = assay: Antiproliferative activity against human U251MG cells at 5 uM for 72 hrs by cyquant assay; type: functional
Summary of the method: (§1)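 CyQuant proliferation assay after 72 h compound exposure of cultured cells; relative viability normalized to DMSO-treated control; IC50 values derived. Glioma lines grown in RPMI or DMEM with 10% FBS and 1% nonessential amino acids.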

[2] = biological target: T1, Signal transducer and activator of transcription 1 (Mus musculus) (UniProt P42225); assay: Inhibition of Stat1 dimer DNA binding activity in EGF-stimulated mouse NIH3T3 nuclear extract expressing human EGFR at 5 uM preincubated for 30 mins followed by addition of radiolabeled probe hSIE for 30 mins by EMSA
T1 sequence (whole entry): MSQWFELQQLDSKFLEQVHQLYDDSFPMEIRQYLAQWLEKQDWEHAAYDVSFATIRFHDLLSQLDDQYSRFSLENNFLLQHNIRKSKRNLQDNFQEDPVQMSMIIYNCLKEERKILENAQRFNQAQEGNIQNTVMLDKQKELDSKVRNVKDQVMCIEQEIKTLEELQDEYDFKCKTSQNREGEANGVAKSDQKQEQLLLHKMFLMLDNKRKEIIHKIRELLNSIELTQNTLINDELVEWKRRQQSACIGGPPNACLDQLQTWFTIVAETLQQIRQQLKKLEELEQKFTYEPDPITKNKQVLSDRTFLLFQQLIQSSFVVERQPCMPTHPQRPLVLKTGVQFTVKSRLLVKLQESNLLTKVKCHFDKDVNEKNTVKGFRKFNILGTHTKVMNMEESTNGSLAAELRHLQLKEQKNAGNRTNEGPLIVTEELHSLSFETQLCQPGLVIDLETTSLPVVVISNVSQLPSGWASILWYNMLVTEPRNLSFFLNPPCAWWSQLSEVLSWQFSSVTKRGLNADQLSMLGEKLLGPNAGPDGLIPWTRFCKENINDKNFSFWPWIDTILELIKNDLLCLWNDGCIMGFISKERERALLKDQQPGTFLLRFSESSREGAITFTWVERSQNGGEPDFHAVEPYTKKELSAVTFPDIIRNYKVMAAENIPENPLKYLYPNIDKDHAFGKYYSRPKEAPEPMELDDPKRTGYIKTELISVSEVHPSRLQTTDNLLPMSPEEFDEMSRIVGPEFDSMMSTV

[3] = biological target: T2, Signal transducer and activator of transcription 3 (Homo sapiens, UniProt P40763); assay: Binding affinity to Stat3 (unknown origin) by NMR analysis
T2 sequence (P40763 whole entry): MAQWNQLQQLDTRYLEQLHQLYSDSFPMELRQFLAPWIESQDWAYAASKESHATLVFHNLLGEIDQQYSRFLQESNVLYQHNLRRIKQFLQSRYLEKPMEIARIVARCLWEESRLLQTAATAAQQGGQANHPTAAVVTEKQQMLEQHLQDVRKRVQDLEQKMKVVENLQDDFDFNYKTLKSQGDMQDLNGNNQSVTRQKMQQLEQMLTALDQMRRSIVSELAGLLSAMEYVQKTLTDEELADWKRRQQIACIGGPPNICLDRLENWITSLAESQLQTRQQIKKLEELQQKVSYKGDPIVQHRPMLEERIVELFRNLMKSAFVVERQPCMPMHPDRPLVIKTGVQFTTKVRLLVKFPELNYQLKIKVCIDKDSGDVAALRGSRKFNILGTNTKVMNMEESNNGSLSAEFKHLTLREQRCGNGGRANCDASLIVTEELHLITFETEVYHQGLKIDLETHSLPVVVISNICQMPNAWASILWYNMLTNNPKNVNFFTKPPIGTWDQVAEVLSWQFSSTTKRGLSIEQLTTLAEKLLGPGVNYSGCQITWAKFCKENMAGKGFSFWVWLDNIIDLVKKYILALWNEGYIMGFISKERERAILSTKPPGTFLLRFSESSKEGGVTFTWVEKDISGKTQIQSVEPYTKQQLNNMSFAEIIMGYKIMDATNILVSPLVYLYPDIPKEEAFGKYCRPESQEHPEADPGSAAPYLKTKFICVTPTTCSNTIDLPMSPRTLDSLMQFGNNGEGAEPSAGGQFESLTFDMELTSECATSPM

[4] = biological target: T1, Signal transducer and activator of transcription 1 (Mus musculus); assay: Inhibition of Stat1 dimer DNA binding activity in EGF-stimulated mouse NIH3T3 nuclear extract expressing human EGFR assessed as residual activity at 5 uM preincubated for 30 mins followed by addition of radiolabeled probe hSIE for 30 mins by EMSA
MDA-MB-231 [5] = assay: Antiproliferative activity against human MDA-MB-231 cells at 5 uM for 72 hrs by cyquant assay; type: functional, cell-based
[6] = biological target: Signal transducer and activator of transcription 3 (Mus musculus) (UniProt P42227); assay: Inhibition of Stat3 dimer DNA binding activity in EGF-stimulated mouse NIH3T3 nuclear extract expressing human EGFR assessed as residual activity at 5 uM preincubated for 30 mins followed by addition of radiolabeled probe hSIE for 30 mins by EMSA
Chain of Signal transducer and activator of transcription 3 (Mus musculus) (P42227 whole entry): as the sequence (P40763 whole entry) above, with E760D counted along it

[7] = biological target: Signal transducer and activator of transcription 3 (Mus musculus) (UniProt P42227); assay: Inhibition of Stat3 dimer DNA binding activity in mouse NIH3T3/vSrc nuclear extract at 5 uM preincubated for 30 mins followed by addition of radiolabeled probe hSIE for 30 mins by EMSA
[8] = biological target: T3, Signal transducer and activator of transcription 1/ 3 (Mus musculus) (UniProt P42227+P42225); assay: Inhibition of Stat1:Stat3 dimer DNA binding activity in EGF-stimulated mouse NIH3T3 nuclear extract expressing human EGFR assessed as residual activity at 5 uM preincubated for 30 mins followed by addition of radiolabeled probe hSIE for 30 mins by EMSA; type: cell-free
NIH3T3 [9] = assay: Inhibition of Stat5 dimer DNA binding activity in EGF-stimulated mouse NIH3T3 nuclear extract expressing human EGFR at 5 uM preincubated for 30 mins followed by addition of radiolabeled probe MGFe for 30 mins by EMSA; type: cell-free
[10] = Cytotoxicity against mouse NIH/3T3 cells at 5uM after 72 hrs by cyquant cells; type: cell-based; settings: nih3t3, 72 h; summary of the method: as §1
SF-295 = assay: Antiproliferative activity against human SF295 cells at 5 uM for 72 hrs by cyquant assay; type: functional, cell-based
[11] = Antiproliferative activity against human U251MG cells for 72 hrs by cyquant assay; type: functional, cell-based; settings: U-251, 72 h; summary of the method: as §1
[12] = Antiproliferative activity against human SF295 cells for 72 hrs by cyquant assay; type: functional, cell-based; settings: SF-295, 72 h; summary of the method: as §1
MCF7 = assay: Antiproliferative activity against human MCF7 cells for 72 hrs by cyquant assay; type: functional, cell-based; settings: MCF7, 72 h; summary of the method: as §1
MDA-MB-231 [13] = assay: Antiproliferative activity against human MDA-MB-231 cells for 72 hrs by cyquant assay; type: functional, cell-based; settings: MDA-MB-231, 72 h; summary of the method: as §1
[14] = Cytotoxicity against mouse NIH/3T3 cells after 72 hrs by cyquant cells; type: cell-based; settings: NIH3T3, 72 h; summary of the method: as §1
[15] = biological target: T2, Signal transducer and activator of transcription 3; assay: Inhibition of Stat3 activity in human U251MG cells assessed as phosphorylated Stat3 level at 5 uM by immunoblot analysis; type: cell-based; settings: U-251, TDE = time-dependent effect
[16] = Antiproliferative activity against human U373MG cells for 72 hrs by cyquant assay; type: functional, cell-based, U-373MG ATCC; settings: U373 MG; summary of the method: as §1
[17] = biological target: T2, Signal transducer and activator of transcription 3; assay: Inhibition of Stat3 activity in human U251MG cells assessed as phosphorylated Stat3 level at 5 uM after 0.5 to 24 hrs by immunoblot analysis; type: cell-based; settings: U-251
Summary of the method: (§2)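 U251MG cells treated with 5 μM compound for 0–24 h, or with 0–5 μM for 2 h. Whole-cell lysates immunoblotted for pStat3, Stat3, GAPDH. Control was 0.025% DMSO-treated cells.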

[18] = biological target: T3, Signal transducer and activator of transcription 1/ 3 (Mus musculus); settings: NIH3T3, 5 uM
[19] = biological target: T2, Signal transducer and activator of transcription 3; settings: U-251, 5 uM
[20] = biological target: Signal transducer and activator of transcription 3 (Mus musculus) (UniProt P42227); settings: NIH3T3, 5 uM
[21] = biological target: T2, Signal transducer and activator of transcription 3; assay: Inhibition of Stat3 activity in human U251MG cells assessed as phosphorylated Stat3 level after 2 hrs by immunoblot analysis; type: cell-based; settings: U-251; summary of the method: as §2
NIH3T3 [22] = assay: Modulation of EGF-induced Stat5 phosphorylation in mouse NIH3T3 cells expressing human EGFR at 5 uM preincubated for 3 hrs followed by stimulation with 1 ug/ml EGF for 12 mins by immunoblot analysis; type: cell-based
Summary of the method: (§3)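 Whole-cell lysates of equal total protein from NIH3T3/hEGFR fibroblasts, pretreated with or without 5 μM compound (control 0.025% DMSO) for 3 h, then stimulated with 1 μg/ml EGF for 12 min. SDS-PAGE immunoblotting for pStat1/Stat1 and pStat5/Stat5 with β-actin or GAPDH loading controls. Representative of 2–4 independent determinations.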

[23] = biological target: Signal transducer and activator of transcription 3 (Mus musculus) (UniProt P42227); assay: Inhibition of EGF-induced Stat3 phosphorylation in mouse NIH3T3 cells expressing human EGFR at 5 uM preincubated for 3 hrs followed by stimulation with 1 ug/ml EGF for 12 mins by immunoblot analysis; type: cell-based
Summary of the method: (§4)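 NIH3T3/hEGFR fibroblasts pretreated with or without 5 μM compound for 3 h, then stimulated with 1 μg/ml EGF for 12 min. Whole-cell lysates of equal total protein immunoblotted for phospho and total Stat3, Stat1, Stat5, Erk1/2. Controls were 0.025% DMSO-treated cells. Representative of 2–4 independent determinations.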

U-251 [24] = assay: Effect on SOCS3 expression in human U251MG cells at 5 uM after 0.5 to 24 hrs by immunoblot analysis; type: functional, cell-based
Summary of the method: (§5)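 U251MG cells treated with 5 μM compound for 0–24 h; whole-cell lysates of equal total protein immunoblotted. Controls were 0.025% DMSO-treated cells. Representative of 2–4 independent determinations.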

[25] = biological target: T1, Signal transducer and activator of transcription 1 (Mus musculus); assay: Modulation of EGF-induced Stat1 phosphorylation in mouse NIH3T3 cells expressing human EGFR at 5 uM preincubated for 3 hrs followed by stimulation with 1 ug/ml EGF for 12 mins by immunoblot analysis; type: cell-based; summary of the method: as §3
U-251 [26] = assay: Effect on PTP1B expression in human U251MG cells at 5 uM after 0.5 to 24 hrs by immunoblot analysis; type: functional, cell-based; summary of the method: as §5
[27] = biological target: RAC-alpha serine/threonine-protein kinase (Homo sapiens) (UniProt P31749); assay: Modulation of Akt phosphorylation in human U251MG cells at 5 uM after 0.5 to 24 hrs by immunoblot analysis; type: cell-based; settings: U-251; summary of the method: as §5
Chain of RAC-alpha serine/threonine-protein kinase (Homo sapiens) (P31749 whole entry): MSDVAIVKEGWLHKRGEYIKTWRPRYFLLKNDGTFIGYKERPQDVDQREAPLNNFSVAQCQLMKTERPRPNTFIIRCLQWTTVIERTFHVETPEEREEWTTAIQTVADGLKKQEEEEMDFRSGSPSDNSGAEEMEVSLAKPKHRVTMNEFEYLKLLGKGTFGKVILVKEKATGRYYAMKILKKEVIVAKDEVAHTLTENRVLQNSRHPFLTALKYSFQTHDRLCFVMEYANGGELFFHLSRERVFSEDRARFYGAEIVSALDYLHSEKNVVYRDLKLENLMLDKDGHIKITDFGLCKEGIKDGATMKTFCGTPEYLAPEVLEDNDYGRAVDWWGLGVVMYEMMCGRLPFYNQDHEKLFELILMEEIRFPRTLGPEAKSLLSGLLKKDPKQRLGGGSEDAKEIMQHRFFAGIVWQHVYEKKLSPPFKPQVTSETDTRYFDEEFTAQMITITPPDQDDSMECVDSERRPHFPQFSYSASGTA

[28] = biological target: Mitogen-activated protein kinase 1 and 3 (ERK2 and ERK1) (Mus musculus) (UniProt P63085+Q63844); assay: Modulation of EGF-induced Erk1/2 phosphorylation in mouse NIH3T3 cells expressing human EGFR at 5 uM preincubated for 3 hrs followed by stimulation with 1 ug/ml EGF for 12 mins by immunoblot analysis; type: cell-based; summary of the method: as §4
Chain of Mitogen-activated protein kinase 1 and 3 (ERK2 and ERK1) (Mus musculus) (P63085 whole entry, looked up): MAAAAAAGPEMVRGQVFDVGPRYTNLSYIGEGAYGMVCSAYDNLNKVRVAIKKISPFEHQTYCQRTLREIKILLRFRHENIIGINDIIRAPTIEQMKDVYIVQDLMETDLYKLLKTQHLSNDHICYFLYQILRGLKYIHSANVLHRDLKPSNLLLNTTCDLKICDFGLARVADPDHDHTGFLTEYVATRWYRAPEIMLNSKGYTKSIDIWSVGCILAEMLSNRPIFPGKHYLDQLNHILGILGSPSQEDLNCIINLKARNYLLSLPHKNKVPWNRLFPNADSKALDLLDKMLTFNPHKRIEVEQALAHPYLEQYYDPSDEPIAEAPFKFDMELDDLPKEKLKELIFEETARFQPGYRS
Chain of Mitogen-activated protein kinase 1 and 3 (ERK2 and ERK1) (Mus musculus) (Q63844 whole entry, looked up): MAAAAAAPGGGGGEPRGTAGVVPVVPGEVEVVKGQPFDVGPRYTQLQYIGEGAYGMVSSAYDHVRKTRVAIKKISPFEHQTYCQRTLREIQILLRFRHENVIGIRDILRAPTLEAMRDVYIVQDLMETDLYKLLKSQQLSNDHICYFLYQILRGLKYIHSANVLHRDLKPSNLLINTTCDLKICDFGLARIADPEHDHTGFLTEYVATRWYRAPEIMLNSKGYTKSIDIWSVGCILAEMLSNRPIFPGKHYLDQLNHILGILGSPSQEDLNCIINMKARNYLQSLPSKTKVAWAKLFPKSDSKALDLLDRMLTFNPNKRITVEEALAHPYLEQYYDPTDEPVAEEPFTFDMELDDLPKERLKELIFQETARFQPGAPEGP

[29] = biological target: Mitogen-activated protein kinase; ERK1/ERK2 (Homo sapiens) (UniProt P27361+P28482); assay: Modulation of Erk1/2 phosphorylation in human U251MG cells at 5 uM after 0.5 to 24 hrs by immunoblot analysis; type: cell-based; settings: U-251
Chain of Mitogen-activated protein kinase; ERK1/ERK2 (Homo sapiens) (P27361 whole entry, looked up): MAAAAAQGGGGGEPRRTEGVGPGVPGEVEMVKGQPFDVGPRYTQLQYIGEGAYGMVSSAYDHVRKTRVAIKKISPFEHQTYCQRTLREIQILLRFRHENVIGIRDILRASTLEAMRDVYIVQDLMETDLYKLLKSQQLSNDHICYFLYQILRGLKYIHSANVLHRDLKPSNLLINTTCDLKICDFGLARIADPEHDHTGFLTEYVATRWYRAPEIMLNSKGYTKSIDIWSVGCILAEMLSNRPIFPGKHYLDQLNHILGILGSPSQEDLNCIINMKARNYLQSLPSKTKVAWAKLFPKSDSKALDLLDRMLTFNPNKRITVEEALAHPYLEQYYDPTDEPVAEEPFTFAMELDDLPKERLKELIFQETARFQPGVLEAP
Chain of Mitogen-activated protein kinase; ERK1/ERK2 (Homo sapiens) (P28482 whole entry, looked up): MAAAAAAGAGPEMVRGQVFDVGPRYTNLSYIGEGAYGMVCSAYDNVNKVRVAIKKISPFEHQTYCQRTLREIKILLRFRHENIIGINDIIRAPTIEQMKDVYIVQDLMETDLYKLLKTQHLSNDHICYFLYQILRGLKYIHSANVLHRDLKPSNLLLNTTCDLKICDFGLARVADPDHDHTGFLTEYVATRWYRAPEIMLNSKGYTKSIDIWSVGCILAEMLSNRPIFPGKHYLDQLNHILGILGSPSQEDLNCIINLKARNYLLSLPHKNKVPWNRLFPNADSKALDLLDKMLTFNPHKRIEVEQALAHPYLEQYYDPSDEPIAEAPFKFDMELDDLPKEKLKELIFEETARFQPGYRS
Summary of the method: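 U251MG glioma cells (RPMI or DMEM, 10% FBS, 1% nonessential amino acids) treated with 5 μM compound for 0–24 h; 0.025% DMSO control. Whole-cell lysates of equal total protein immunoblotted for pErk1/2, Erk1/2, pJAK2 and JAK2 with β-actin or GAPDH loading controls. Representative of 2–4 independent determinations.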

[30] = biological target: T2, Signal transducer and activator of transcription 3; assay: Inhibition of orthovandate-induced Stat3 phosphorylation in human U251MG cells at 5 uM for 3 hrs by immunoblot analysis in presence of 10 to 300 uM orthovandate; type: cell-based; settings: U-251
Summary of the method: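 U251MG cells treated with 5 μM compound for 3 h without or with 10–300 μM Na3VO4. Whole-cell lysates of equal total protein immunoblotted for pStat3 and Stat3. Controls were 0.025% DMSO. Representative of 2–4 determinations.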

SMILES	inhibition (U-251 [1])	inhibition [2]	Activity [3]	Activity [4]	inhibition (MDA-MB-231 [5])	Activity [6]	inhibition [7]	Activity [8]	inhibition (NIH3T3 [9])	Activity [10]	inhibition (SF-295)	IC50 [11]	IC50 [12]	IC50 (MDA-MB-231 [13])	IC50 [14]	inhibition [15]	IC50 [16]	inhibition [17]	other results
CC(=O)OCC1=C2/C(=C\[C@@]3(C)CC[C@](O)(O3)[C@H](C)C[C@@H]2O)OC1=O	Active	inactive	Dose-dependent effect	60%	Active	28%	Active	43%	inactive	Non-toxic	inactive								
C=C(C)C(=O)O[C@H]1C[C@@H](C)[C@]2(O)CC[C@](C)(/C=C3/OC(=O)C(COC(C)=O)=C31)O2	Active	inactive	Dose-dependent effect		Active		Active		inactive	Toxic	Active	2600 nM	9.1 µM	5.2 µM	7.1 µM	tde	8.3 µM		IC50 (MCF7): 7.7 µM
C/C=C(/C)C(=O)O[C@H]1C[C@@H](C)[C@]2(O)CC[C@](C)(/C=C3/OC(=O)C(CO)=C31)O2	Active	inactive		61%	inactive	63%	Active	71%	inactive	Non-toxic	inactive							Active	
CC(C)=CCC/C(C)=C/C(=O)OCC1=C2/C(=C\[C@@]3(C)CC[C@](O)(O3)[C@H](C)C[C@@H]2O)OC1=O	Active	Active					Active					1000 nM			> 5 µM				inhibition [18]: Active; inhibition [19]: inactive; inhibition [20]: Active; inhibition [21]: Dose-dependent effect
C/C=C(/C)C(=O)O[C@H]1C[C@@H](C)[C@]2(O)CC[C@](C)(/C=C3/OC(=O)C(COC(C)=O)=C31)O2	Active	inactive		60%	Active	47%	Active	61%	inactive	Toxic	Active	3300 nM	8.6 µM	7.4 µM	11.8 µM	tde	10.4 µM		inhibition (NIH3T3 [22]): inactive; inhibition [23]: Active; Activity (U-251 [24]): inactive; inhibition [25]: inactive; Activity (U-251 [26]): inactive; Activity [27]: inactive; inhibition [28]: inactive; Activity [29]: inactive; inhibition [30]: Active
CCC(C)C(=O)OCC1=C2/C(=C\[C@@]3(C)CC[C@](O)(O3)[C@H](C)C[C@@H]2O)OC1=O (stereo partly drawn)							Active											Active	
